Four compounds from ChEMBL document CHEMBL2380223, “A thiocarbamate inhibitor of endothelial lipase raises HDL cholesterol levels in mice” (Bioorg Med Chem Lett, 2013) can be followed below.

Data set [1] concerns the target T1, Endothelial lipase (Mus musculus, UniProt Q9WVG5).
T1 sequence (Q9WVG5 whole entry): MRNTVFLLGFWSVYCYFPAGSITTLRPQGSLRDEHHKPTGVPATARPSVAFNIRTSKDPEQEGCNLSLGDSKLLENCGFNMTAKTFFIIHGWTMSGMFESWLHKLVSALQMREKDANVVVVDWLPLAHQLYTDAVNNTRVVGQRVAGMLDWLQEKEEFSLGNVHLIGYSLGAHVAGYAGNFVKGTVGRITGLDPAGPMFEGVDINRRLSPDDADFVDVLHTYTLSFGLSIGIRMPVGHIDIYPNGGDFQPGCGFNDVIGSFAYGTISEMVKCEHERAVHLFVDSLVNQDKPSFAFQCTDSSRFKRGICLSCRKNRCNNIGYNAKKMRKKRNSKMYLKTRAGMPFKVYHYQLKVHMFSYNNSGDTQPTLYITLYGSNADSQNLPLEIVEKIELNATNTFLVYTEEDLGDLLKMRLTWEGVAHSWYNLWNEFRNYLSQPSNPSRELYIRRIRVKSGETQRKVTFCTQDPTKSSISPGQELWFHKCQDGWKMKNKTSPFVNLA
Put plainly: Inhibition of mouse EL expressed in HEK293 cells using PED-A1 as substrate by spectrophotometry. Format: cell-based.

The target in a further data set is T2, Lipoprotein lipase (Homo sapiens, UniProt P06858).
T2 sequence (P06858 whole entry): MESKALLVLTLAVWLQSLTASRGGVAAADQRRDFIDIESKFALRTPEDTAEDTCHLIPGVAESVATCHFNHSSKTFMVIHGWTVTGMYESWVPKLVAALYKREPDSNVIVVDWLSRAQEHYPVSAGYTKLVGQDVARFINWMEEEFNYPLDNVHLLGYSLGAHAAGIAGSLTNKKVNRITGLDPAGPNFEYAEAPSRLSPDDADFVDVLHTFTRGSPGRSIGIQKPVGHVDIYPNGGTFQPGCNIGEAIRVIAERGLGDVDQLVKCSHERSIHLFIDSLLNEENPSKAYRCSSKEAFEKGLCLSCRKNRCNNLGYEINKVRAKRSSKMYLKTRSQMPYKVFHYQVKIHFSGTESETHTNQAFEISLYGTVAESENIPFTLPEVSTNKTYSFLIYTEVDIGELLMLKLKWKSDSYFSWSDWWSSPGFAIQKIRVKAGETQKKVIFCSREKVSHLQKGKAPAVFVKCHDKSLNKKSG
In words: Inhibition of human LPL expressed in HEK293 cells using PED-A1 as substrate by spectrophotometry.

For data set [2], the system named is Mus musculus. Put plainly: Increase in plasma HDL-C level in C57BL/6J HL-/- mouse at 100 mg/kg, ip administered for 2 days followed by a dose on 3rd day morning measured 1 hr post last dose relative to vehicle-treated control. The settings on record: route intraperitoneal. Type of data set: functional. The procedure, abridged: (§1)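 C57BL/6J HL-/- (hepatic lipase knockout) mice dosed intraperitoneally with compound or vehicle for three days, at 10, 30 and 100 mg/kg. Plasma lipoproteins, including HDL-C, measured 1 h after the last dose. Percent increase is calculated against vehicle-treated controls, with significance testing between groups.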

Data set [3] has as its system Mus musculus. Put plainly: Increase in plasma HDL-C level in C57BL/6J HL-/- mouse at 30 mg/kg, ip administered for 2 days followed by a dose on 3rd day morning measured 1 hr post last dose relative to vehicle-treated control. Type of data set: functional. The following applies: route intraperitoneal. The procedure, abridged:
as §1

The target of data set [4] is T3, Endothelial lipase (Homo sapiens) (UniProt Q9Y5X9).
T3 sequence (whole entry): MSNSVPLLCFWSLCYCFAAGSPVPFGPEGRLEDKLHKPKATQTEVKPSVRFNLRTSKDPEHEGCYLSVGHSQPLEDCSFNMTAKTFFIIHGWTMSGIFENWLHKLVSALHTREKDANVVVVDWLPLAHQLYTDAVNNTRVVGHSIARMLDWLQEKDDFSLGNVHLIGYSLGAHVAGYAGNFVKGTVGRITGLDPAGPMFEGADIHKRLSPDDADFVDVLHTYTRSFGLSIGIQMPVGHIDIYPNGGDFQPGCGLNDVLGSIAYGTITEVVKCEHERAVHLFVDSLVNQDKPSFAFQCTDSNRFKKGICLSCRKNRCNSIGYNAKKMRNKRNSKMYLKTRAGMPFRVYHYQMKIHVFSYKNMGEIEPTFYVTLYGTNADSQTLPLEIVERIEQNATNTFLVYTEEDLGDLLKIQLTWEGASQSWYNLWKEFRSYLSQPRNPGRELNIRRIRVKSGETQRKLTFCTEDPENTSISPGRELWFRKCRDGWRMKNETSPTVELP
Put plainly: (§2) Time dependent inhibition of human EL (19 to 500) expressed in HEK293 cells using PED-A1 as substrate by spectrophotometry. Format: cell-based.

In data set [5] the target is T4, Hepatic triacylglycerol lipase (Homo sapiens, UniProt P11150).
T4 sequence (P11150 whole entry): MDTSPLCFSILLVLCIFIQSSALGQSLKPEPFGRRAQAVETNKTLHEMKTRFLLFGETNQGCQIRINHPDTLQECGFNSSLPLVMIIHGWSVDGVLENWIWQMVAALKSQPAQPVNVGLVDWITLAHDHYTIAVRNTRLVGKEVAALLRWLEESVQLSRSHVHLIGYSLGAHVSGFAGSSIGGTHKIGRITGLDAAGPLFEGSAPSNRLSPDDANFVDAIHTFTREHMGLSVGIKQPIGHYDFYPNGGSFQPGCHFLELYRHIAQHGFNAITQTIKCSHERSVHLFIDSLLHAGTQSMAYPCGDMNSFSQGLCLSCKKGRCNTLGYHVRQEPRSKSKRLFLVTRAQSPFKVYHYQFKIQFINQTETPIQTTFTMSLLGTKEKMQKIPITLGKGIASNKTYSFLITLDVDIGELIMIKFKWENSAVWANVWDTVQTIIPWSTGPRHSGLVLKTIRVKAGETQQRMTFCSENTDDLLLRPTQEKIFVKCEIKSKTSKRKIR
Put plainly: Inhibition of human HL expressed in HEK293 cells using PED-A1 as substrate by spectrophotometry.

For data set [6], the system named is Mus musculus. In words: Increase in plasma HDL-C level in C57BL/6J mouse at 100 mg/kg, ip administered for 2 days followed by a dose on 3rd day morning measured 1 hr post last dose relative to vehicle-treated control. The settings on record: route intraperitoneal. Format: functional. The procedure, abridged: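 C57BL/6J mice given vehicle or compound intraperitoneally, five doses over three days; plasma HDL-C measured 1 h after the last dose. Tested at 100 mg/kg. Change is expressed relative to vehicle controls, as means ± SD, n = 8 per group, with significance tested against the vehicle group.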

Data set [7] concerns Mus musculus. In words: Inhibition of EL in C57BL/6J HL-/- mouse assessed as elevated plasma HDL-C level at 30 to 100 mg/kg, ip bid for 2 days followed by a dose on 3rd day morning measured 1 hr post last dose. Format: functional, organism-based. The method, boiled down: as §1
Data set [8] has as its target Endothelial lipase (Mus musculus) (UniProt Q9WVG5). Put plainly: Inhibition of EL in C57BL/6J HL-/- mouse assessed as elevated plasma phospholipid level at 30 to 100 mg/kg, ip bid for 2 days followed by a dose on 3rd day morning measured 1 hr post last dose.
The subject of a further data set is Plasma. Put plainly: Plasma concentration in ip dosed C57BL/6J HL-/- mouse administered for 3 days measured 1 hr post last dose. Type of data set: ADME, organism-based. The following applies: in vivo. The method, boiled down:
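In HL-/- mice given intraperitoneal doses (10, 30, 100 mg/kg) for three days, plasma compound concentrations were measured 1 h after the final dose. In individual animals, these were correlated with plasma HDL-C and phospholipids.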

Data set [9] has as its target T5, Endothelial lipase (Homo sapiens, UniProt Q9Y5X9).
T5 sequence (Q9Y5X9 whole entry): T3 sequence (whole entry)
The description is as §2. Format: cell-based.

SMILES strings stand for the structures. The source made the active and inactive calls. The calls are words filed in the database; no cut-off is given here. Some results are limits rather than exact numbers.

As usually defined, the IC50 is the point on the concentration scale where inhibition reaches its midpoint. Lower therefore signals inhibition by little substance. Turning to `O=C(NCCCCCCc1ccccc1)OCc1ccccc1F`, the IC50 against Endothelial lipase [1] was > 33000 nM.
Regarding `O=C(NCCCCCCc1ccccc1)SCc1ccccc1F`, the IC50 amounted to 1690 nM against Lipoprotein lipase, 1360 nM in [5] and 680 nM at Endothelial lipase [1]. The results for the Activity in the data set on Mus musculus [2], in the data set on Mus musculus [3] and in the data set on Mus musculus [6] were 77%, 23% and 37%, respectively. In addition, the inhibition result in data set [4] was “Active”. The outcome (in the data set with Mus musculus [7]; in [8]) was Active. For the same compound, the Drug uptake entry in the data set on Plasma was “Dose-dependent effect”.
`O=C(NCCCCCCc1ccccc1)Oc1ccccc1F` showed an IC50 at Endothelial lipase [1] of 470 nM.
For the compound `O=C(NCCCCCOc1cc(F)cc(F)c1)SCc1nnc(-c2ccccc2)o1`, the 50% inhibitory concentration (IC50) on Endothelial lipase [9] stood at 23 nM.
